Source: ChEMBL document CHEMBL5303300, “EUbOPEN Chemogenomics Library - Multiplex” (2023)
Values joined by “and” are separate entries in the source; they are usually repeats but may differ in a detail not shown here. Equal entries are not always repeated.

Test system: HEK-293T
Assay: Multiplex assay against HEK293T
Format: toxicity, cell-based
Conditions: human, number of replicates 2
Procedure, shortened: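 Four dyes were applied at seeding to live cells: Hoechst33342, BioTracker Green Microtubule Cytoskeleton Dye, MitoTracker Red and Annexin V Alexa Fluor 680. Imaging after compound addition used a CQ1 microscope at 37°C and 5% CO2. CellPathfinder machine-learning gating then sorted cells into Hoechst high-intensity objects or normal cells, normal cells into healthy, pyknosed or fragmented nuclei, and pyknosed cells into mitotic or apoptotic, with tubulin, mitochondrial-mass and membrane-permeability phenotypes given as per cents of healthy-nucleus cells.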

[1] = 12 h, 1 µM, compound concentration 1 uM
[2] = 12 h, 10 µM, compound concentration 10 uM
[3] = 24 h, 1 µM, compound concentration 1 uM
[4] = 24 h, 10 µM, compound concentration 10 uM
[5] = 48 h, 1 µM, compound concentration 1 uM
[6] = 48 h, 10 µM, compound concentration 10 uM

## CCNc1ccc(-c2nn(-c3ccccc3C)c3c2C(C)Cc2nc(NC(=O)OC)sc2-3)cn1.O=C(O)C(F)(F)F (configuration not stated)
[1]
  Population Apoptotic (%): 69% and 60%
  Population Fragmented Nuclei (%): 4% and 5%
  Population Healthy Nuclei (%): 86% and 81%
  Population Hoechst High Intensity Objects (%): 11% and 12%
  Population Membrane Permeable-Phenotype (%): 2%
  Population Mitochondria Different-Phenotype (%): 45% and 38%
  Population Mitotic Cells (%): 30% and 39%
  Population Normal (%): 88% and 87%
  Population Pyknosed Nuclei (%): 8% and 13%
  Population Tubulin-Different-Phenotype (%): 74% and 65%
  Total Cell Count: 430 and 487
[2]
  Population Apoptotic (%): 73% and 72%
  Population Fragmented Nuclei (%): 3% and 4%
  Population Healthy Nuclei (%): 85% and 79%
  Population Hoechst High Intensity Objects (%): 10%
  Population Membrane Permeable-Phenotype (%): 3%
  Population Mitochondria Different-Phenotype (%): 74% and 79%
  Population Mitotic Cells (%): 26% and 27%
  Population Normal (%): 89%
  Population Pyknosed Nuclei (%): 10% and 16%
  Population Tubulin-Different-Phenotype (%): 94% and 96%
  Total Cell Count: 308 and 225
[3]
  Population Apoptotic (%): 58% and 82%
  Population Fragmented Nuclei (%): 5%
  Population Healthy Nuclei (%): 82% and 81%
  Population Hoechst High Intensity Objects (%): 26% and 16%
  Population Membrane Permeable-Phenotype (%): 0%
  Population Mitochondria Different-Phenotype (%): 44% and 63%
  Population Mitotic Cells (%): 41% and 17%
  Population Normal (%): 73% and 83%
  Population Pyknosed Nuclei (%): 11% and 12%
  Population Tubulin-Different-Phenotype (%): 72% and 85%
  Total Cell Count: 409 and 322
[4]
  Population Apoptotic (%): 54% and 66%
  Population Fragmented Nuclei (%): 6% and 5%
  Population Healthy Nuclei (%): 76% and 74%
  Population Hoechst High Intensity Objects (%): 13% and 16%
  Population Membrane Permeable-Phenotype (%): 1%
  Population Mitochondria Different-Phenotype (%): 86% and 85%
  Population Mitotic Cells (%): 45% and 33%
  Population Normal (%): 86% and 83%
  Population Pyknosed Nuclei (%): 16% and 19%
  Population Tubulin-Different-Phenotype (%): 89% and 95%
  Total Cell Count: 234 and 199
[5]
  Population Apoptotic (%): 75% and 85%
  Population Fragmented Nuclei (%): 11%
  Population Healthy Nuclei (%): 69% and 74%
  Population Hoechst High Intensity Objects (%): 28% and 29%
  Population Membrane Permeable-Phenotype (%): 0%
  Population Mitochondria Different-Phenotype (%): 43% and 50%
  Population Mitotic Cells (%): 24% and 14%
  Population Normal (%): 71% and 70%
  Population Pyknosed Nuclei (%): 19% and 14%
  Population Tubulin-Different-Phenotype (%): 75% and 80%
  Total Cell Count: 418 and 399
[6]
  Population Apoptotic (%): 73% and 66%
  Population Fragmented Nuclei (%): 5% and 3%
  Population Healthy Nuclei (%): 86% and 81%
  Population Hoechst High Intensity Objects (%): 19% and 13%
  Population Membrane Permeable-Phenotype (%): 2% and 1%
  Population Mitochondria Different-Phenotype (%): 83% and 80%
  Population Mitotic Cells (%): 26% and 33%
  Population Normal (%): 80% and 86%
  Population Pyknosed Nuclei (%): 7% and 15%
  Population Tubulin-Different-Phenotype (%): 89% and 93%
  Total Cell Count: 239 and 207

## Cc1cc(NC(=O)c2cccc(NC(=O)/C=C/CN(C)C)c2)ccc1Nc1nccc(-c2cccnc2)n1
[1]
  Population Apoptotic (%): 41% and 60%
  Population Fragmented Nuclei (%): 3%
  Population Healthy Nuclei (%): 87%
  Population Hoechst High Intensity Objects (%): 11% and 10%
  Population Membrane Permeable-Phenotype (%): 4% and 2%
  Population Mitochondria Different-Phenotype (%): 40% and 30%
  Population Mitotic Cells (%): 58% and 40%
  Population Normal (%): 88% and 89%
  Population Pyknosed Nuclei (%): 9%
  Population Tubulin-Different-Phenotype (%): 93% and 92%
  Total Cell Count: 450 and 477
[2]
  Population Apoptotic (%): 63% and 71%
  Population Fragmented Nuclei (%): 1% and 3%
  Population Healthy Nuclei (%): 85% and 87%
  Population Hoechst High Intensity Objects (%): 8% and 11%
  Population Membrane Permeable-Phenotype (%): 2% and 1%
  Population Mitochondria Different-Phenotype (%): 35% and 50%
  Population Mitotic Cells (%): 36% and 28%
  Population Normal (%): 91% and 88%
  Population Pyknosed Nuclei (%): 12% and 9%
  Population Tubulin-Different-Phenotype (%): 95% and 97%
  Total Cell Count: 393 and 436
[3]
  Population Apoptotic (%): 62% and 53%
  Population Fragmented Nuclei (%): 5%
  Population Healthy Nuclei (%): 82% and 81%
  Population Hoechst High Intensity Objects (%): 11% and 10%
  Population Membrane Permeable-Phenotype (%): 2%
  Population Mitochondria Different-Phenotype (%): 36% and 28%
  Population Mitotic Cells (%): 37% and 46%
  Population Normal (%): 88% and 89%
  Population Pyknosed Nuclei (%): 12%
  Population Tubulin-Different-Phenotype (%): 92% and 90%
  Total Cell Count: 510 and 551
[4]
  Population Apoptotic (%): 76% and 74%
  Population Fragmented Nuclei (%): 2% and 5%
  Population Healthy Nuclei (%): 87% and 77%
  Population Hoechst High Intensity Objects (%): 19% and 14%
  Population Membrane Permeable-Phenotype (%): 0% and 1%
  Population Mitochondria Different-Phenotype (%): 79% and 60%
  Population Mitotic Cells (%): 23% and 25%
  Population Normal (%): 80% and 85%
  Population Pyknosed Nuclei (%): 10% and 17%
  Population Tubulin-Different-Phenotype (%): 99% and 96%
  Total Cell Count: 367 and 377
[5]
  Population Apoptotic (%): 66% and 70%
  Population Fragmented Nuclei (%): 10% and 12%
  Population Healthy Nuclei (%): 77% and 76%
  Population Hoechst High Intensity Objects (%): 11% and 12%
  Population Membrane Permeable-Phenotype (%): 5% and 7%
  Population Mitochondria Different-Phenotype (%): 10% and 11%
  Population Mitotic Cells (%): 33% and 29%
  Population Normal (%): 88% and 87%
  Population Pyknosed Nuclei (%): 11%
  Population Tubulin-Different-Phenotype (%): 83% and 80%
  Total Cell Count: 671 and 800
[6]
  Population Apoptotic (%): 74% and 73%
  Population Fragmented Nuclei (%): 6%
  Population Healthy Nuclei (%): 43% and 40%
  Population Hoechst High Intensity Objects (%): 27% and 19%
  Population Membrane Permeable-Phenotype (%): 12% and 9%
  Population Mitochondria Different-Phenotype (%): 61%
  Population Mitotic Cells (%): 25% and 26%
  Population Normal (%): 72% and 80%
  Population Pyknosed Nuclei (%): 50% and 52%
  Population Tubulin-Different-Phenotype (%): 74% and 70%
  Total Cell Count: 368 and 375
